{
  "source": "ChEMBL document CHEMBL1212693",
  "about": "“Dorsomorphin inhibits BMP signals required for embryogenesis and iron metabolism” (Nat Chem Biol, 2008)",
  "key": {"[1]": {"tested_on": "Danio rerio", "test": "Inhibition of iron-dextran conjugate-induced Smad-1 phosphorylation in zebrafish at 23 ug/g, iv after 1 hr relative to control", "type": "functional"}, "[2]": {"tested_on": "Mus musculus", "test": "Inhibition of iron-dextran conjugate-induced hepcidin mRNA expression in C57BL/6 mouse at 10 mg/kg, iv after 6 hrs by qRT-PCR analysis", "type": "functional, organism-based", "set-up": "dose 10 mg/kg"}, "[3]": {"species": "Danio rerio", "test": "Inhibition of BMPR1 in zebrafish assessed as embryonic axis dorsalization at 20 uM treated at 2 hrs post-fertilization measured after 36 hrs in presence of 1 ng chordin morpholino", "method_in_brief": "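Wild-type zebrafish embryos injected with 1 ng chordin morpholino, then exposed to vehicle or compound (20 µM) at 2 h.p.f. Photographed at 36 h.p.f. to score the intermediate cell mass and ventral tail fin structures.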"}, "[4]": {"test": "(§1) Inhibition of BMPR1-mediated Smad-8 phosphorylation in BMP4-stimulated mouse PASMC treated 30 mins before BMP4 challenge measured after 30 mins by immunoblot analysis", "method_in_brief": "(§2)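 Mouse PASMCs were held 24 h in RPMI with 0.5% FCS. They were preincubated 30 min with test agent, noggin or vehicle, then exposed to recombinant BMP4 for 30 min. SDS lysates were immunoblotted for phospho-SMAD1/5/8 and bands quantified by phosphorimager. Dose-dependence was fitted as a Hill plot.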"}, "[5]": {"species": "Mus musculus", "test": "as §1", "method_in_brief": "as §2"}, "[6]": {"species": "Mus musculus", "test": "Inhibition of BMPR1-mediated Smad-5 phosphorylation in BMP4-stimulated mouse PASMC at 100 to 200 ng/ml treated 30 mins before BMP4 challenge measured after 30 mins by immunoblot analysis", "method_in_brief": "as §2"}, "[7]": {"species": "Mus musculus", "test": "Inhibition of BMPR1-mediated MAPK p38 phosphorylation in BMP4-stimulated mouse PASMC at 100 to 200 ng/ml treated 30 mins before BMP4 challenge measured after 30 mins by immunoblot analysis", "method_in_brief": "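Mouse PASMCs were serum-reduced 24 h in 0.5% FCS RPMI, pretreated 30 min with noggin or vehicle, then given BMP4 for 30 min. Lysates in SDS buffer were immunoblotted for phospho-SMAD1/5/8 and phospho-MAPK p38, and signals were quantitated by phosphorimager.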"}, "[8]": {"species": "Mus musculus", "test": "Inhibition of BMPR1-mediated Smad-8 phosphorylation in BMP2-stimulated mouse PASMC at 4 uM treated 30 mins before BMP2 challenge measured after 30 mins by immunoblot analysis", "method_in_brief": "(§3)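 Wild-type mouse PASMCs were kept in RPMI with 0.5% FCS for 24 h. They were preincubated with compound or vehicle for 30 min, then stimulated for 30 min with recombinant BMP2, BMP4, BMP6 or BMP7 at 10 ng ml−1. Lysates in SDS buffer were immunoblotted with anti-phospho-SMAD1/5/8. Total SMAD1 and α-tubulin served as loading controls, and bands were quantified by phosphorimager.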"}, "[9]": {"species": "Mus musculus", "test": "Inhibition of BMPR1-mediated Smad-8 phosphorylation in BMP7-stimulated mouse PASMC at 4 uM treated 30 mins before BMP7 challenge measured after 30 mins by immunoblot analysis", "method_in_brief": "as §3"}, "[10]": {"species": "Mus musculus", "test": "Inhibition of BMPR1-mediated Smad-8 phosphorylation in BMP7-stimulated mouse BMPR2 deficient PASMC at 4 uM treated 30 mins before BMP7measured after 30 mins by immunoblot analysis"}, "[11]": {"species": "Mus musculus", "test": "Inhibition of ALK2-mediated Smad-5 phosphorylation in BMPR2 deficient mouse PASMC at 10 uM by immunoblot analysis", "method_in_brief": "(§4)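 BMPR-II–deficient mouse PASMCs (RPMI, 10% FBS) transiently transfected with constitutively active ALK2, ALK3 or ALK6 cDNA, or plasmid-only control. Incubated with or without compound (10 µM). Extracts lysed in SDS buffer, run on SDS-PAGE and immunoblotted for phospho-SMAD1/5/8; quantitated by phosphorimager.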"}, "[12]": {"species": "Mus musculus", "test": "Inhibition of ALK3-mediated Smad-8 phosphorylation in BMPR2 deficient mouse PASMC at 10 uM by immunoblot analysis", "method_in_brief": "as §4"}, "[13]": {"species": "Mus musculus", "test": "Inhibition of ALK6-mediated Smad-5 phosphorylation in BMPR2 deficient mouse PASMC at 10 uM by immunoblot analysis", "method_in_brief": "as §4"}, "[14]": {"species": "Mus musculus", "test": "Inhibition of ALK3-mediated Id1 promoter activity in BMPR2 deficient mouse PASMC at 10 uM by immunoblot analysis", "method_in_brief": "(§5)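 BMPR-II–deficient mouse PASMCs at 50% confluence co-transfected with Id1 promoter firefly luciferase (BRE-Luc, 0.3 µg), caALK2, caALK3 or caALK6 (0.6 µg), and pRL-TK Renilla (0.2 µg). Compound (4–10 µM) or vehicle added 1 h after transfection. Activity read as firefly/Renilla ratio by dual luciferase assay; n = 3, mean ± s.d.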"}, "[15]": {"species": "Mus musculus", "test": "Inhibition of ALK6-mediated Id1 promoter activity in BMPR2 deficient mouse PASMC at 10 uM by immunoblot analysis", "method_in_brief": "as §5"}, "[16]": {"tested_on": "Hep 3B2", "test": "Inhibition of hepcidin mRNA expression in human Hep3B cells at 4 uM […] by qRT-PCR analysis", "type": "functional", "conditions": "0.5 h"}, "[17]": {"species": "Danio rerio", "test": "Inhibition of BMPR1 in zebrafish assessed as severity of embryonic axis dorsalization at 10 uM treated at 2 to 4 hrs post-fertilization measured at 48 hrs", "set-up": "scale not given: the % may be the effect or the level left"}, "[18]": {"species": "Danio rerio", "test": "Inhibition of BMPR1 in zebrafish assessed as penetrance of normal embryonic axis dorsalization at 10 uM treated at 2 to 8 hrs post-fertilization measured at 48 hrs", "set-up": "scale not given: the % may be the effect or the level left"}, "[19]": {"species": "Danio rerio", "test": "Inhibition of BMPR1 in zebrafish assessed as penetrance of mild embryonic axis dorsalization at 10 uM treated at 2 to 8 hrs post-fertilization measured at 48 hrs", "set-up": "scale not given: the % may be the effect or the level left", "method_in_brief": "(§6)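 Compound added at the stated times and concentrations. Gross morphology scored visually at up to 48 h.p.f. for dorsalization of the embryonic axis.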"}, "[20]": {"species": "Danio rerio", "test": "Inhibition of BMPR1 in zebrafish assessed as penetrance of mild embryonic axis dorsalization at 0.2 uM treated at 3 hrs post-fertilization measured at 48 hrs", "set-up": "scale not given: the % may be the effect or the level left", "method_in_brief": "as §6"}, "[21]": {"species": "Danio rerio", "test": "Inhibition of BMPR1 in zebrafish assessed as severity of embryonic axis dorsalization at 0.2 uM treated at 3 hrs post-fertilization measured at 48 hrs", "set-up": "scale not given: the % may be the effect or the level left"}, "[22]": {"species": "Danio rerio", "test": "Inhibition of BMPR1 in zebrafish assessed as penetrance of mild embryonic axis dorsalization at 5 uM treated at 3 hrs post-fertilization measured at 48 hrs", "set-up": "scale not given: the % may be the effect or the level left", "method_in_brief": "as §6"}, "[23]": {"species": "Danio rerio", "test": "Toxicity in zebrafish assessed as mortality at 0.2 to 10 uM", "type": "organism-based", "conditions": "in vivo"}, "[24]": {"species": "Danio rerio", "test": "Inhibition of BMPR1 in zebrafish assessed as penetrance of moderate embryonic axis dorsalization at 10 uM treated continuously from 4 hrs post-fertilization measured after 48 hrs", "set-up": "scale not given: the % may be the effect or the level left", "method_in_brief": "as §6"}, "[25]": {"species": "Danio rerio", "test": "Inhibition of BMPR1 in zebrafish assessed as penetrance of mild embryonic axis dorsalization at 10 uM treated continuously from 2 hrs post-fertilization measured after 48 hrs", "set-up": "scale not given: the % may be the effect or the level left", "method_in_brief": "as §6"}, "[26]": {"species": "Danio rerio", "test": "Inhibition of BMPR1 in zebrafish assessed as severity of embryonic axis dorsalization at 10 uM treated continuously from 6 hrs post-fertilization measured at 48 hrs", "set-up": "scale not given: the % may be the effect or the level left"}, "[27]": {"species": "Danio rerio", "test": "Inhibition of BMPR1 in zebrafish assessed as penetrance of normal embryonic axis dorsalization at 10 uM treated continuously from 10 hrs post-fertilization measured at 48 hrs", "set-up": "scale not given: the % may be the effect or the level left"}, "[28]": {"species": "Danio rerio", "test": "Inhibition of BMPR1 in zebrafish assessed as penetrance of normal embryonic axis dorsalization at 10 uM treated at 2 to 4 hrs post-fertilization measured at 48 hrs", "set-up": "scale not given: the % may be the effect or the level left"}},
  "note": "Active and inactive are the calls of the source. The calls are words filed in the database; no cut-off is given here.",
  "data": [
    {"compound": "c1cc(-c2cnn3cc(-c4ccc(OCCN5CCCCC5)cc4)cnc23)ccn1", "note": "[DORSOMORPHIN]", "values": [
      {"measurement": "fold change (FC)", "setting": "[1]", "value": 3},
      {"measurement": "inhibition", "setting": "[2]", "value": "Active"},
      {"measurement": "inhibition", "setting": "[3]", "value": "Active"},
      {"measurement": "IC50", "setting": "[4]", "value": 470, "unit": "nM"},
      {"measurement": "inhibition", "setting": "[5]", "value": "Dose-dependent effect"},
      {"measurement": "inhibition", "setting": "[6]", "value": "Active"},
      {"measurement": "inhibition", "setting": "[7]", "value": "Active"},
      {"measurement": "inhibition", "setting": "[8]", "value": "Active"},
      {"measurement": "inhibition", "setting": "[9]", "value": "Active"},
      {"measurement": "inhibition", "setting": "[10]", "value": "Active"},
      {"measurement": "inhibition", "setting": "[11]", "value": "Active"},
      {"measurement": "inhibition", "setting": "[12]", "value": "Active"},
      {"measurement": "inhibition", "setting": "[13]", "value": "Active"},
      {"measurement": "inhibition", "setting": "[14]", "value": "Dose-dependent effect"},
      {"measurement": "inhibition", "setting": "[15]", "value": "Dose-dependent effect"},
      {"measurement": "inhibition at 4 µM", "setting": "[16]", "value": 27, "unit": "%"},
      {"measurement": "Activity", "setting": "[17]", "value": 0, "unit": "%"},
      {"measurement": "Activity", "setting": "[18]", "value": 0, "unit": "%"},
      {"measurement": "Activity", "setting": "[19]", "value": 0, "unit": "%"},
      {"measurement": "Activity", "setting": "[20]", "value": 0, "unit": "%"},
      {"measurement": "Activity", "setting": "[21]", "value": 0, "unit": "%"},
      {"measurement": "Activity", "setting": "[22]", "value": 19, "unit": "%"},
      {"measurement": "Activity", "setting": "[23]", "value": "Non-toxic"},
      {"measurement": "Activity", "setting": "[24]", "value": 100, "unit": "%"},
      {"measurement": "Activity", "setting": "[25]", "value": 0, "unit": "%"},
      {"measurement": "Activity", "setting": "[26]", "value": 0, "unit": "%"},
      {"measurement": "Activity", "setting": "[27]", "value": 100, "unit": "%"},
      {"measurement": "Activity", "setting": "[28]", "value": 0, "unit": "%"}
    ]}
  ]
}
